Structures are written as SMILES. Converted amounts (≈) assume the structure as drawn.

Series [1] concerns the target T1, Metabotropic glutamate receptor 5 (Homo sapiens, UniProt P41594). Briefly: Antagonist activity at human mGluR5 expressed in CHO cells assessed as glutamate induced calcium mobilization.
The nature of series [2]: Fraction unbound in rat brain. The series is classed as ADME, tissue-based.
A short description of series [3]: Lipophilicity, log D of the compound at pH 7.4. The series is classed as physicochemical. To be noted: buffer.
For series [4], the target named is T1, Metabotropic glutamate receptor 5. Briefly: Antagonist activity at human mGluR5 expressed in CHO cells assessed as […] calcium mobilization. It counts as functional, cell-based. Summed up:
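CHO cells stably expressing apo-aequorin, with human mGluR5 expression induced by doxycycline. Calcium mobilisation read by aequorin luminescence. Eleven-point concentration-response curves run in the presence of an EC80 of glutamate. pIC50 is the average of at least two curves.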
Background: A change in cytosolic calcium serves as a functional read-out for many receptors and channels.

A short description of series [5]: Oral bioavailability in rat at 1.0 mg/kg. It counts as ADME, organism-based. The settings on record: in vivo. Summed up: (§1)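 Rat pharmacokinetics after a 1.0 mg/kg oral dose and a 0.5 mg/kg intravenous dose. Blood clearance, oral blood Cmax, brain:blood AUC ratio and oral bioavailability determined.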
Series [6] can be described thus: Solubility of the compound. It counts as physicochemical.
Series [7] in a line: Clearance in rat at 1.0 mg/kg, po and 0.5 mg/kg, iv. It counts as ADME, organism-based. To be noted: in vivo. Summed up:
as §1

Series [8] is described as follows: Ratio of AUC in rat brain to plasma at 1.0 mg/kg, po and 0.5 mg/kg, iv. It counts as ADME, organism-based. The settings on record: read-out: Ratio AUC. Summed up: as §1
Series [9] deals with Metabotropic glutamate receptor 1 (Homo sapiens) (UniProt Q13255). Briefly: Antagonist activity at mGluR1.
Chain of Metabotropic glutamate receptor 1 (Homo sapiens) (Q13255 whole entry, looked up): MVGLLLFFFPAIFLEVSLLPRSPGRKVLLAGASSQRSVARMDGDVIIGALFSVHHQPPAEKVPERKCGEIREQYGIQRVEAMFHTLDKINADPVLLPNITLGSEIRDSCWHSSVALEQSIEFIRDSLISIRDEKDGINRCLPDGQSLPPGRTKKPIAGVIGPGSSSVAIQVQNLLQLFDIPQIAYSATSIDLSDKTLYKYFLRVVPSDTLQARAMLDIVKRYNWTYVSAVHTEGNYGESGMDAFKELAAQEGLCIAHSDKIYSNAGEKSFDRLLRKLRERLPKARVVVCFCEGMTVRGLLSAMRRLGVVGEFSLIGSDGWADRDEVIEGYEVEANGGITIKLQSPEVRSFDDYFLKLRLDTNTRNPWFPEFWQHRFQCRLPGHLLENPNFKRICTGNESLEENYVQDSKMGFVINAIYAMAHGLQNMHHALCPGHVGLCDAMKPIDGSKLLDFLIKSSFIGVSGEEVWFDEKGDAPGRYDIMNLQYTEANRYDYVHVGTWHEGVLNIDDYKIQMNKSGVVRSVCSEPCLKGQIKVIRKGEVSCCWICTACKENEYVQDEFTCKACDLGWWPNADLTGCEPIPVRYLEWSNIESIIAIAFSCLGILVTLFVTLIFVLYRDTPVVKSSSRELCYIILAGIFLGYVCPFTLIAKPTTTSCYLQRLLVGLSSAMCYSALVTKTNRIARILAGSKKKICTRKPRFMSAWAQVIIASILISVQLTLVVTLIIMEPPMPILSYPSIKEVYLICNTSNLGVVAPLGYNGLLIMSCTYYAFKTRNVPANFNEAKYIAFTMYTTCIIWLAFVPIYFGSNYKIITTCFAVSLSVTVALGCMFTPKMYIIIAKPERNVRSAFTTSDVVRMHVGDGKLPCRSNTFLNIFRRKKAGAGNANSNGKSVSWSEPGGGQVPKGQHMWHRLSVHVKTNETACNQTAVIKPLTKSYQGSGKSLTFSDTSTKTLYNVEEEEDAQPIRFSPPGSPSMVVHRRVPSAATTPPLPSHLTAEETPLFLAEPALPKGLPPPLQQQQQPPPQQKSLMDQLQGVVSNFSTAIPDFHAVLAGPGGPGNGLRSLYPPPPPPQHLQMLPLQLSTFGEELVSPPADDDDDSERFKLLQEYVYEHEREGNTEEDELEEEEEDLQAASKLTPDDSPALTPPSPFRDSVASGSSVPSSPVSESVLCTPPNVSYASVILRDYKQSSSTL
Series [10] can be described thus: Cmax in rat at 1.0 mg/kg, po. Also on record: dose 1 mg/kg, route oral. The series is classed as ADME, organism-based. The settings on record: in vivo. Summed up:
as §1

The target of series [11] is Metabotropic glutamate receptor 5 (Mus musculus, UniProt Q3UVX5). Briefly: Antagonist activity at mGluR5 in mouse astrocytes assessed as inhibition of L-quisqualate induced calcium release by FLIPR assay. It counts as functional, cell-based. A digest of the protocol: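 Primary cortical astrocytes from CD1 mouse pups aged 1–3 days. Cultures re-plated after 5 days to remove neurons and grown at 37 °C to confluence (10–14 d), then plated for 2 days. Cells pre-incubated with antagonist concentration-response curves and challenged with the day's EC80 of L-quisqualate. Intracellular calcium monitored on FLIPR to give fpKi.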
Chain of Metabotropic glutamate receptor 5 (Mus musculus, UniProt Q3UVX5) (Q3UVX5 whole entry): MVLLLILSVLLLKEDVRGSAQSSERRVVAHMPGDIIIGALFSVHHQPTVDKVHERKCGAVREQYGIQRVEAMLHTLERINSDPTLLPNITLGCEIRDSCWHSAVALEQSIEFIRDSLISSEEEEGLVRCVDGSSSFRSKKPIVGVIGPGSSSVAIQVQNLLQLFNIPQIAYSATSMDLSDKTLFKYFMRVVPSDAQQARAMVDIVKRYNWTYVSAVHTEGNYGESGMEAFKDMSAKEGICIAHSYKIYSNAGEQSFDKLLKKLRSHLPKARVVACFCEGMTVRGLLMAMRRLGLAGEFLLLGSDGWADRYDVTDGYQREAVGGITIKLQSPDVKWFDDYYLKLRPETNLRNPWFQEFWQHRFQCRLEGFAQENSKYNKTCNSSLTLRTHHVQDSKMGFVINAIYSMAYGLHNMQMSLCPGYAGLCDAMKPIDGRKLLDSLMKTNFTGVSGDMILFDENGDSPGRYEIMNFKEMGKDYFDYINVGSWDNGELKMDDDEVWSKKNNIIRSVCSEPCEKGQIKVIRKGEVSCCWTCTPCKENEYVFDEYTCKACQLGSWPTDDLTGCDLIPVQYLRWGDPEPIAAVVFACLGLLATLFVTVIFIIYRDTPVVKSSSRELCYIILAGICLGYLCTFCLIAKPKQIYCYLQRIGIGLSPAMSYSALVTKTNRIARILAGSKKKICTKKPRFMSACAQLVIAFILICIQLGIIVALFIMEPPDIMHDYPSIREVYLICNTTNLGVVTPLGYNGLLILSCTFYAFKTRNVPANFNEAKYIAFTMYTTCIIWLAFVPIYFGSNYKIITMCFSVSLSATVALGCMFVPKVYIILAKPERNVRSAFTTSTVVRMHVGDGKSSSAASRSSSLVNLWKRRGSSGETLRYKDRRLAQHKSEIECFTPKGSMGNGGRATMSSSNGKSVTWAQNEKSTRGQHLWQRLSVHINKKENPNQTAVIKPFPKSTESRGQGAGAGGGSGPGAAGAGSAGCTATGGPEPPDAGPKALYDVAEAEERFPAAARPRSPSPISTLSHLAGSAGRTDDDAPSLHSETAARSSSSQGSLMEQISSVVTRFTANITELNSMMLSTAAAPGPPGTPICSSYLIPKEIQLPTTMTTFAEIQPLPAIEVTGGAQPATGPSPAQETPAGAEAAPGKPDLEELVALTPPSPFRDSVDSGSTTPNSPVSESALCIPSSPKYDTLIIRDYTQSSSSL

Series [12] in a line: Cmax in rat brain at 1.0 mg/kg, po. The series is classed as ADME, organism-based. Also on record: dose 1 mg/kg, route oral.
For a further series, the system named is Brain. The experiment in a line: fCmax in rat brain at 1.0 mg/kg, po. It counts as ADME, organism-based. The settings on record: in vivo. More on the design: dose 1 mg/kg, route oral.

T1 sequence (P41594 whole entry): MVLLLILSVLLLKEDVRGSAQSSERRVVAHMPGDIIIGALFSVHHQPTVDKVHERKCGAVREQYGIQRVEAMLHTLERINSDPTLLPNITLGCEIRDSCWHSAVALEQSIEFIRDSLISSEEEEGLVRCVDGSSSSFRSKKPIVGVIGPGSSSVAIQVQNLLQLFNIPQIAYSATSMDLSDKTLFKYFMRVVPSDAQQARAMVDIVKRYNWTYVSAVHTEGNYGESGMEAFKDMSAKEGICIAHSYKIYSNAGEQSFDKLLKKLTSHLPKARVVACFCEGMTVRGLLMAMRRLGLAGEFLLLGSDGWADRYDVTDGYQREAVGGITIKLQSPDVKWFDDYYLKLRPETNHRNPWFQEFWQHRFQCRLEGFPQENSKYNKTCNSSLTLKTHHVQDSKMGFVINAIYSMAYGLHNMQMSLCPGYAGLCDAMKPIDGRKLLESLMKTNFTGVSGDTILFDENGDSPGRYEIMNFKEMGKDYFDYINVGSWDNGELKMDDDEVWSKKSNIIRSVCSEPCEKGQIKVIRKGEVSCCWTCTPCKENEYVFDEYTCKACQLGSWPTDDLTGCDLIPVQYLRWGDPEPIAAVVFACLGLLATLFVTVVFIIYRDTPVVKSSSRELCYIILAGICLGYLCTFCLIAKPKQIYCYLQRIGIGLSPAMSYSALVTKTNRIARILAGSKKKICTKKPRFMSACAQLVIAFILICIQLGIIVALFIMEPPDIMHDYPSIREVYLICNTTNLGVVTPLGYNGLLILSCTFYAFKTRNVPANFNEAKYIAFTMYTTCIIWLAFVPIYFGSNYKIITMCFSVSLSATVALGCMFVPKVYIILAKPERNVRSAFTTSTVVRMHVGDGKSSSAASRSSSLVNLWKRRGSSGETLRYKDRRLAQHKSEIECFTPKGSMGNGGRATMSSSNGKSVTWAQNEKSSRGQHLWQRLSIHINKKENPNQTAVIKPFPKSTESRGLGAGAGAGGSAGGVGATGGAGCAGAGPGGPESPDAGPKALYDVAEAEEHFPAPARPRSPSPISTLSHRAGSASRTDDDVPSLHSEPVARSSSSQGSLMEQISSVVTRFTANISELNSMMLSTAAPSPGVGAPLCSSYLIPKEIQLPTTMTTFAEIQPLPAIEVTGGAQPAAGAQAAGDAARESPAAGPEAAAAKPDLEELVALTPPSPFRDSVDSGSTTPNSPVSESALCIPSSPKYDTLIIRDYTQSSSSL

Regarding `Cc1c(C(C)OC(=O)Nc2ccccc2)sc2nncn12` (stereo not given), in series [1], the IC50 is 0.126 µM.
The compound `Cc1c(C(C)OC(=O)Nc2cccc(F)c2)sc2nncn12` (stereo not given) came in with a fraction unbound in series [2] of 0.068. Besides, the IC50 in series [1] was 0.0631 µM. In addition, the logD in [3] is 2.
With `Cc1c(C(C)OC(=O)Nc2ccccc2)sc2nc(Cl)nn12` (stereo not given), the IC50 in [4] was 0.01 µM.
As to `Cc1c(COC(=O)Nc2ccccc2)sc2ncnn12`, the IC50 in series [1] was above 31.6 µM.
`Cc1c(C(C)OC(=O)Nc2ccccc2)sc2ncnn12` (stereo not given): the IC50 in [1] was above 31.6 µM.
On to `Cc1c(C(C)OC(=O)Nc2ccccc2)sc2nc(C3CC3)nn12` (stereo not given), for which the IC50 in series [4] was 0.0126 µM.
In series [2], `Cc1c(C(C)OC(=O)Nc2cccnc2)sc2ncnn12` (stereo not given) had a fraction unbound of 0.28. In addition, in [1], the IC50 is 0.316 µM. Besides, the logD in series [3] is 1.
On to `O=C(Nc1ccccc1)OCc1cn2ncnc2s1`, for which the IC50 in series [1] was above 31.6 µM.
For the compound `Cc1c(C(C)OC(=O)NC2CCCCC2)sc2ncnn12` (stereo not given), the IC50 in [4] is 3.16 µM.
For `Cc1c(C(C)OC(=O)Nc2ccccc2)sc2nc(C(F)(F)F)nn12` (stereo not given), in series [4], the IC50 is 0.0398 µM.
As to `Cc1c([C@@H](C)OC(=O)Nc2cccc(F)c2)sc2nncn12`, the bioavailability in series [5] is 100%. Further, the solubility in [6] was determined as 0.031 mg/mL (≈ 96.8 µM). For the same compound, the clearance in [7] came out at 1.98 L/h/kg. In series [8], the Kp stood at 0.2. The IC50 in [9] was above 50.1 µM; in [1], 0.0398 µM; in series [11], 0.0316 µM. Further, the highest level in series [10] (Cmax) was 0.21 µg/mL.
For `Cc1c(C(C)OC(=O)Nc2cccc(Cl)c2)sc2ncnn12` (stereo not given), the IC50 in series [4] was 0.0398 µM. The fraction unbound in series [2] is 0.009. The logD in [3] worked out at 2.9.
On to `Cc1c(C(C)OC(=O)Nc2ccccc2Cl)sc2ncnn12` (stereo not given), for which, in series [4], the concentration for half-maximal inhibition (IC50) is 0.501 µM.
Turning to `Cc1c(C(C)OC(=O)Nc2cccc(F)c2)sc2ncnn12` (stereo not given), in series [4], the IC50 is 0.0501 µM. In series [2], this compound yielded a fraction unbound of 0.017. This compound also displayed a logD in [3] of 2.6.
Take `Cc1c(C(C)OC(=O)Nc2ccccc2)sc2nc(-c3cccs3)nn12` (stereo not given): in [4], the IC50 was 0.00794 µM. Further, in [2], the fraction unbound was below 0.001. The logD in series [3] was found to be 3.7.
Turning to `Cc1c([C@@H](C)OC(=O)Nc2ccccc2)sc2ncnn12`, the Cmax in [12] was 0.25 µM; in [10], 0.063 µg/mL. Besides, the bioavailability in series [5] was found to be 28%. The compound also had a solubility in [6] of 0.166 mg/mL (≈ 549 µM). The same compound had a clearance in [7] of 2.88 L/h/kg. For the same compound, in series [8], the Kp turned out to be 2. Besides, the IC50 in series [9] was 31.6 µM; in series [1], 0.0398 µM; in series [11] it was 0.0316 µM. The compound also registered a fCmax in the series on Brain of 30 nM.
`CC(OC(=O)Nc1ccccc1)c1cn2ncnc2s1` (stereo not given): the IC50 in [1] was 10 µM.
Same read-out and setting: under `Cc1c([C@H](C)OC(=O)Nc2ccccc2)sc2ncnn12` stands above 10 µM.
For `Cc1c(C(C)OC(=O)Nc2ccc(Cl)cc2)sc2ncnn12` (stereo not given), the IC50 in series [4] was 2.51 µM.
`Cc1c(C(C)OC(=O)Nc2ccccc2)sc2nccn12` (stereo not given) yielded a fraction unbound in series [2] of 0.003. For the same compound, in series [1], the IC50 is 0.0126 µM. This compound gave a logD in series [3] of 2.4.
On to `Cc1c(C(C)OC(=O)N(C)c2ccccc2)sc2ncnn12` (stereo not given), for which the IC50 in series [1] was above 31.6 µM.
As for `Cc1c(C(C)OC(=O)Nc2ccccc2)sc2nc(-c3ccc(F)cc3)nn12` (stereo not given), the IC50 in series [4] was 0.01 µM.

One may read the IC50 as the midpoint of a concentration-inhibition curve. In general, fraction unbound refers to the share of the substance not bound to proteins or other matrix. Low values mean extensive binding, high ones weak binding. By logD is commonly meant lipophilicity at a set pH, counting ionised and neutral species. Higher therefore signals higher lipophilicity. The bioavailability is the share of a dose that reaches the circulation, judged against a reference dose that is usually intravenous. Low readings indicate poor availability, high ones good availability. Usually solubility stands for the dissolved amount per volume that the medium holds. Lower therefore signals a poorly soluble substance. For orientation: Cmax means the highest concentration seen after dosing.

The record behind these values is ChEMBL document CHEMBL1629432, “The identification of novel orally active mGluR5 antagonist GSK2210875” (Bioorg Med Chem Lett, 2010).
